How the values were obtained:
Assay type in all cases: cell-based
DLD-1 [1] = assay: Inhibition of 20S proteasome activity in human DLD1 cells transfected with 4Ub-Luc gene assessed as bioluminescence induction factor at 10 uM after 8 hrs by luciferase reporter gene assay relative to epoxomicin
How it was run: (§1)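 Stably transfected DLD-1 cells expressing 4Ub-Luc reporter, cultured in MEM with 5% heat-inactivated serum. Seeded at 10⁴ cells/well and treated with compound or solvent for 8 h. Luciferase activity in lysates read by luminometer. Induction factor = signal of treated over untreated cells, normalised to epoxomicin at 10^-7 M run in parallel (set to 100). IF ≥10 counted active.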

DLD-1 [2] = assay: Inhibition of 20S proteasome in human DLD1 cells transfected with 4Ub-Luc gene assessed as bioluminescence induction factor at 5 uM after 8 hrs by luciferase reporter gene assay relative to epoxomicin; how it was run: as §1
DLD-1 [3] = assay: Inhibition of 20S proteasome in human DLD1 cells transfected with 4Ub-Luc gene assessed as bioluminescence induction factor at 1 uM after 8 hrs by luciferase reporter gene assay relative to epoxomicin; how it was run: as §1
[4] = Inhibition of peptide-glutamyl-peptide-hydrolyzing activity of 20S proteasome in human DLD1 cells transfected with 4Ub-Luc gene using Z-Leu-Leu-Glu-AMC as substrate after 6 hrs by spectrofluorometric analysis; conditions: dld-1
How it was run: (§2)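 DLD-1 4Ub-Luc cells seeded at 10⁴ cells/well, exposed to compound or solvent for 6 h, then 30 min in reaction buffer (30 mM Tris–HCl pH 7.5, 1 mM ATP). Chymotrypsin-like and PGPH activities read with specific fluorogenic substrates.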

[5] = Inhibition of chymotrypsin-like activity of 20S proteasome in human DLD1 cells transfected with 4Ub-Luc gene using Succinyl-Leu-Leu-Val-Tyr-AMC as substrate after 6 hrs by spectrofluorometric analysis; conditions: dld-1; how it was run: as §2

SMILES	fold change (FC) (DLD-1 [1])	fold change (FC) (DLD-1 [2])	fold change (FC) (DLD-1 [3])	IC50 [4] [µM]	IC50 [5] [µM]
C=C(C(=O)[C@H](OC(C)=O)[C@@H](C)[C@H]1[C@@H](OC(C)=O)C[C@@]2(C)[C@@H]3CC[C@H]4[C@H](C)C(=O)C=C[C@@]45C[C@@]35CC[C@]12C)[C@@H](C)COC(=O)CNCCCNCCCCNCCCN	11	1.4	1.1		
CC(=O)O[C@H]1C[C@@]2(C)[C@@H]3CC[C@H]4[C@H](C)/C(=N/OCc5ccccc5)C=C[C@@]45C[C@@]35CC[C@]2(C)[C@H]1[C@H](C)[C@@H](OC(C)=O)C(=O)C(CNOCc1ccccc1)[C@@H](C)CO (stereo not given in full)	0.9	0.9	0.9		
C=C(C(=O)[C@H](OC(C)=O)[C@@H](C)[C@H]1[C@@H](OC(C)=O)C[C@@]2(C)[C@@H]3CC[C@H]4[C@H](C)C(=O)C=C[C@@]45C[C@@]35CC[C@]12C)[C@@H](C)CN1C(=O)CN(CCCN(CCCCN(CCCNC(=O)OC(C)(C)C)C(=O)OC(C)(C)C)C(=O)OC(C)(C)C)C1=O	37	30	1		
C=C(C(=O)[C@H](OC(C)=O)[C@@H](C)[C@H]1[C@@H](OC(C)=O)C[C@@]2(C)[C@@H]3CC[C@H]4[C@H](C)C(=O)C=C[C@@]45C[C@@]35CC[C@]12C)[C@@H](C)C=O	31	70	1		
C=C(C(=O)[C@H](OC(C)=O)[C@@H](C)[C@H]1[C@@H](OC(C)=O)C[C@@]2(C)[C@@H]3C[C@@H](O)[C@H]4[C@H](C)C(=O)C=C[C@@]45C[C@@]35CC[C@]12C)[C@@H](C)CO		31	5.1	> 1000	> 1000
C=C(C(=O)[C@H](OC(C)=O)[C@@H](C)[C@H]1[C@@H](OC(C)=O)C[C@@]2(C)[C@@H]3CC[C@H]4[C@H](C)C(=O)C=C[C@@]45C[C@@]35CC[C@]12C)[C@@H](C)CO[C@@]1(C)O[C@@H]2O[C@@H](COC(C)=O)[C@H](OC(C)=O)[C@@H](OC(C)=O)[C@@H]2O1	48	59	2		
C=C(C(=O)[C@H](O)[C@@H](C)[C@H]1[C@@H](OC(C)=O)C[C@@]2(C)[C@@H]3CC[C@H]4[C@H](C)C(=O)C=C[C@@]45C[C@@]35CC[C@]12C)[C@@H](C)COS(=O)(=O)O	0.9	0.8	0.9		
C=C(C(=O)[C@H](OC(C)=O)[C@@H](C)[C@H]1[C@@H](OC(C)=O)C[C@@]2(C)[C@@H]3CC[C@H]4[C@H](C)C(=O)C=C[C@@]45C[C@@]35CC[C@]12C)[C@@H](C)COC(=O)CP(=O)(O)O	1.4	1.1	1.1		
C=C(C(=O)[C@H](OC(C)=O)[C@@H](C)[C@H]1[C@@H](OC(C)=O)C[C@@]2(C)[C@@H]3CC[C@H]4[C@H](C)C(=O)C=C[C@@]45C[C@@]35CC[C@]12C)[C@@H](C)COC(=O)CN	56	76	1.4		
C=C(C(=O)[C@H](O)[C@@H](C)[C@H]1[C@@H](OC(C)=O)C[C@@]2(C)[C@@H]3C[C@@H](O)[C@H]4[C@H](C)C(=O)C=C[C@@]45C[C@@]35CC[C@]12C)[C@@H](C)CO		35	1.1	> 1000	> 1000
CONCC(C(=O)[C@H](OC(C)=O)[C@@H](C)[C@H]1[C@@H](OC(C)=O)C[C@@]2(C)[C@@H]3CC[C@H]4[C@H](C)C(=O)C=C[C@@]45C[C@@]35CC[C@]12C)[C@@H](C)CO (stereo not given in full)	4.9	1.2	1.1		
C=C(C(=O)[C@H](OC(C)=O)[C@@H](C)[C@H]1[C@@H](OC(C)=O)C[C@@]2(C)[C@@H]3CC[C@H]4[C@H](C)C(=O)C=C[C@@]45C[C@@]35CC[C@]12CO)[C@@H](C)CO	1.1	12	1.2		
C=C(C(=O)[C@H](O)[C@@H](C)[C@H]1[C@@H](OC(C)=O)C[C@@]2(C)[C@@H]3CC[C@H]4[C@H](C)C(=O)C=C[C@@]45C[C@@]35CC[C@]12C)[C@@H](C)COC(=O)CN(C)C [listing 1 of 2 here]				22	17
C=C(C(=O)[C@H](OC(C)=O)[C@@H](C)[C@H]1[C@@H](OC(C)=O)C[C@@]2(C)[C@@H]3CC[C@H]4[C@H](C)C(=O)C[C@H](O)[C@@]45C[C@@]35CC[C@]12C)[C@@H](C)CO	74	11	1.6		
C=C(C(=O)[C@H](OC(C)=O)[C@@H](C)[C@H]1[C@@H](OC(C)=O)C[C@@]2(C)[C@@H]3CC[C@H]4[C@H](C)C(=O)C=C[C@@]45C[C@@]35CC[C@]12C)[C@@H](C)C(=O)O	16	1.4	1		
C=C(C(=O)[C@H](O)[C@@H](C)[C@H]1[C@@H](OC(C)=O)C[C@@]2(C)[C@@H]3CC[C@H]4[C@H](C)C(=O)CC[C@@]45C[C@@]35CC[C@]12C)[C@@H](C)CO	77	10	1.2		
C=C(C(=O)[C@H](OC(C)=O)[C@@H](C)[C@H]1[C@@H](OC(C)=O)C[C@@]2(C)[C@@H]3CC[C@H]4[C@H](C)C(=O)C(O)C(O)[C@@]45C[C@@]35CC[C@]12C)[C@@H](C)COCC(O)CO (stereo not given in full)	48	32	1.1		
CO/N=C1/C=C[C@]23C[C@]24CC[C@]2(C)[C@@H]([C@H](C)[C@@H](OC(C)=O)C(=O)C(CNOC)[C@@H](C)CO)[C@@H](OC(C)=O)C[C@@]2(C)[C@@H]4CC[C@H]3[C@@H]1C (stereo not given in full)	0.6	0.7	1		
C=C(C(=O)[C@H](O)[C@@H](C)[C@H]1[C@@H](OC(C)=O)C[C@@]2(C)[C@@H]3CC[C@H]4[C@H](C)C(=O)C=C[C@@]45C[C@@]35CC[C@]12C)[C@@H](C)COC(=O)N1CCN(C)CC1				12	12
C=C(C(=O)[C@H](OC(C)=O)[C@@H](C)[C@H]1[C@@H](OC(C)=O)C[C@@]2(C)[C@@H]3CC[C@H]4[C@H](C)C(=O)C=C[C@@]45C[C@@]35CC[C@]12C)[C@@H](C)COS(=O)(=O)O	1.6	1.4	1.4		
C=C(C(=O)[C@H](O)[C@@H](C)[C@H]1[C@@H](OC(C)=O)C[C@@]2(C)[C@@H]3CC[C@H]4[C@H](C)C(=O)C=C[C@@]45C[C@@]35CC[C@]12C)[C@@H](C)COC(=O)CN(C)C [listing 2 of 2 here]				23	19
C=C(C(=O)[C@H](OC(=O)CCC(=O)O)[C@@H](C)[C@H]1[C@@H](OC(C)=O)C[C@@]2(C)[C@@H]3CC[C@H]4[C@H](C)C(=O)C=C[C@@]45C[C@@]35CC[C@]12C)[C@@H](C)COC(=O)CCC(=O)O	1.2	1.1	1.2		
C=C(C(=O)[C@H](OC(C)=O)[C@@H](C)[C@H]1[C@@H](OC(C)=O)C[C@@]2(C)[C@@H]3CC[C@H]4[C@H](C)C(=O)C=C[C@@]45C[C@@]35CC[C@]12C)[C@H](C)CO	88	51	1.1		
CC(=O)O[C@H]1C[C@@]2(C)[C@@H]3CC[C@H]4[C@H](C)C(=O)C=C[C@@]45C[C@@]35CC[C@]2(C)[C@H]1[C@H](C)C=O	3	1.3			

From ChEMBL document CHEMBL1938254, “Semisynthetic neoboutomellerone derivatives as ubiquitin-proteasome pathway inhibitors” (Bioorg Med Chem, 2012)
